Sampled rows, rich in hits. Any-hit rate of the full collection: about 2.6%.
NR2E3 ag-1 – activates human NR2E3 receptor. AID 602229. inhibition of corepressor binding, % at 3.98 µM. CHO-S Gal4-NCOR/VP16-NR2E3 two-hybrid, luciferase. 360,000 tested, 0.35% active;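 active means inhibition above the mean of all tested compounds plus 3 SD, cut at about 70% in these data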;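 further: higher means lower luciferase signal from less NR2E3 corepressor binding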
NR2E3 ag-2 – NR2E3 (human) agonism; GST-NR2E3/biotin-RetCOR TR-FRET, 1536-well; inhibition of corepressor binding, % at 4.78 µM; 320,000 tested, 0.12% active;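 active means percent inhibition above the cutoff of mean plus 3 SD of all tested compounds, set per screening campaign, cut at about 20% in these data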
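Format: 1536-well format; test system: GST-NR2E3 and biotin-RetCOR proteins; read-out basis: percent inhibition of TR-FRET ratio; timing: 5 h incubation at 4 °C; detection: time-resolved FRET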
PG9 Ab binder – binds the HIV-1 gp120 antibody PG9. AID 624416. inhibition, % at 6.7 µM. 360,000 tested, 0.43% active. TR-FRET gp120-PG9 antibody binding; in the data active means inhibition above about 8.5%
Rev-erbA mod – modulates human Rev-erb alpha binding to DNA; P20393; Rev-erbα–FITC-DNA binding, fluorescence polarization, 90 min; activity, % at 10 µM; 370,000 tested, 0.79% active;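 active means activity above about 14%, limit read from the data; passing the limit was not always enough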
Target sequence (P20393 whole entry, looked up): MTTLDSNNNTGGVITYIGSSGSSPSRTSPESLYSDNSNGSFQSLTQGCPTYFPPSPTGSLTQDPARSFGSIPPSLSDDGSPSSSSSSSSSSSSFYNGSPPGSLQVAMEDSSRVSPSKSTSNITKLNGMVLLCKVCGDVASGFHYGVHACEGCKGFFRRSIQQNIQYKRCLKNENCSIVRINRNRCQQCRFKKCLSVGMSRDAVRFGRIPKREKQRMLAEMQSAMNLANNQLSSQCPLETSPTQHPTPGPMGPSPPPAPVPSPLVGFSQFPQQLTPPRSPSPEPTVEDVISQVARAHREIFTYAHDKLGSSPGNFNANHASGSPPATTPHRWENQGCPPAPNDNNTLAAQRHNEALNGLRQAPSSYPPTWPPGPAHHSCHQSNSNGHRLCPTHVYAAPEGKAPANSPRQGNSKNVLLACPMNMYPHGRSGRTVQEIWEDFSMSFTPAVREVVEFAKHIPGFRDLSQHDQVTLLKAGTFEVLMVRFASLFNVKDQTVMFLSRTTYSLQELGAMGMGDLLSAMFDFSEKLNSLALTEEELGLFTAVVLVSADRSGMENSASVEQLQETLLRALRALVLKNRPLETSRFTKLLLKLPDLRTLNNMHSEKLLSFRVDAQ
rCAG binder – binds r(CAG) RNA repeats | 370,000 tested, 1.3% active | r(CAG) RNA repeat, TO-PRO-1 dye displacement fluorescence | AID 651821 | inhibition, % at 3 µM;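 active means inhibition above the plate cutoff, the mean of all test compounds on that plate plus 3 SD, cut at about 35% in these data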;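 further: higher means more dye released from RNA so lower well fluorescence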
rCAG bind conf – r(CAG) RNA repeat binding, confirmation. TO-PRO-1 dye displacement fluorescence. shares compounds with rCAG binder. inhibition, % at 3 µM. 4,300 tested, 70% active;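 active means inhibition above a per-plate cutoff, the mean inhibition of sample wells plus 3 SD, cut at about 35% in these data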;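 further: loss of TO-PRO-1 fluorescence as compound displaces dye from 1x1 AA loop RNA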
dCAG dye counter – counter-screen for rCAG RNA binders: DNA CAG dye complex inhibitors. shares compounds with rCAG binder. d(CAG) DNA oligo TO-PRO-1 dye displacement, fluorescence. inhibition, % at 3 µM. 4,300 tested, 94% active. AID 652068;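 active means inhibition above its plate's cutoff, the mean test-well inhibition plus 3 SD, cut at about 4.8% in these data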;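 further: hits displace the dye from DNA and so lower well fluorescence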
DNA CAG DR – counter-screen for rCAG binders: inhibitors of DNA CAG TO-PRO-1 complex; DNA CAG/GTC duplex TO-PRO-1 dye displacement fluorescence; 250 tested, 20% active; shares compounds with rCAG binder; IC50, µM; in the data active means IC50 below about 10 µM
Each line names hits and unclear results; the compound was inactive in the other large screens (follow-up assays come after a bar, where shown).

NC(Cc1ccc(O)cc1)C(=O)NN=Cc1ccccc1O (stereo not given)	none (no result: NR2E3 ag-1, NR2E3 ag-2)
Cc1cc(NS(=O)(=O)c2ccc(NC(=O)Cc3cccs3)cc2)no1	none (no result: PG9 Ab binder, rCAG binder)
O=C(O)CN1C(=O)/C(=C\c2ccccc2OCc2ccc(Cl)cc2Cl)SC1=S	rCAG binder 79 | rCAG bind conf 90 | dCAG dye counter 66
CCCc1cc(=O)oc2cc(C)cc(OCc3nn[nH]n3)c12	none
Cc1cccc2sc(NNC(=O)c3ccc(S(=O)(=O)N4CC(C)CC(C)C4)cc3)nc12 (stereo not given)	rCAG binder 66.3 | rCAG bind conf 62.9 | dCAG dye counter 29.7
N#C/C(=C/c1ccc(-c2ccc([N+](=O)[O-])cc2)o1)C(=O)Nc1nc(-c2cccs2)cs1	none (no result: NR2E3 ag-2)
COc1ccc(-c2csc(NC(=O)c3ccccc3F)c2C(=O)O)cc1	rCAG binder 48.1 | rCAG bind conf inactive | dCAG dye counter 6.1
Cc1ccc(-c2nc3ccc(Cl)cn3c2Cc2cccc(F)c2)cc1	rCAG binder 38 (no result: NR2E3 ag-2) | rCAG bind conf inactive | dCAG dye counter inactive
O=C(NCc1ccccc1Cl)c1ccc2nc([C@@H]3O[C@H](CO)[C@H](O)[C@H](O)[C@H]3O)[nH]c2c1	none (no result: NR2E3 ag-2, PG9 Ab binder, Rev-erbA mod, rCAG binder)
COc1ccc(-n2c(SCC(=O)Nc3ccc(S(=O)(=O)Nc4nccs4)cc3)nnc2-c2ccco2)cc1	rCAG binder 74 (no result: NR2E3 ag-1, NR2E3 ag-2, PG9 Ab binder) | rCAG bind conf 69 | dCAG dye counter 30
COc1ccc(S(=O)(=O)CC(=O)c2cc3cc(Br)ccc3oc2=O)cc1	rCAG binder 51 | rCAG bind conf 48 | dCAG dye counter 23
O=C(CCN1C(=O)/C(=C/c2ccc3c(c2)OCO3)SC1=S)Nc1ccc(C(=O)O)cc1	none
CCn1c(COc2ccc3ccccc3c2C)nnc1SCC(=O)Nc1cccc(C(=O)O)c1	rCAG binder 68 | rCAG bind conf 60 | dCAG dye counter 27
O=c1oc(-c2ccccc2NS(=O)(=O)c2ccc3ccccc3c2)nc2ccccc12	rCAG binder 66.4 | rCAG bind conf 37.1 | dCAG dye counter 11.6
CCN(CC)c1nc(NN)nc(Nc2ccc(C)c(Cl)c2)n1	none
Cc1nc(S/C(=C/c2ccc(-c3cc(Cl)ccc3C)o2)C(=O)O)n[nH]1	rCAG binder 51 | rCAG bind conf 81 | dCAG dye counter 44
O=C(COc1ccccc1)N/N=C/c1sc(=O)n(Cc2cccc(C(=O)O)c2)c1Cl	none
Cc1ccc(-c2nc3ccc(Cl)cn3c2Cc2ccccc2C(F)(F)F)cc1	rCAG binder 42 (no result: NR2E3 ag-2) | rCAG bind conf inactive | dCAG dye counter 6.8
O=C(CSc1nc(O)cc(=O)n1-c1ccccc1)Nc1nc2ccccc2s1	rCAG binder 44.0 | rCAG bind conf 51.6 | dCAG dye counter 18.6
COc1cccc(C(=O)/C=C/Nc2ccc(S(=O)(=O)Nc3cnc4ccccc4n3)cc2)c1	none
Fc1ccc(-c2n[nH]c(=S)n2N=Cc2cccc(OCc3ccccc3)c2)cc1	rCAG binder 58.2 (no result: NR2E3 ag-1, NR2E3 ag-2, PG9 Ab binder) | rCAG bind conf 51.4 | dCAG dye counter 18.3
COc1ccccc1-n1c(SCC(=O)N2CCOCC2)nc(O)cc1=O	none
COc1ccc(-c2nnc(-c3ccc(N(C)C)cc3)o2)cc1	none
COc1ccc(-n2c(SCC(=O)Nc3nccs3)nnc2-c2ccoc2C)cc1	none
O=C(O)CCSc1nnc(COc2cccc3ccccc23)n1-c1cccc(Cl)c1	rCAG binder 44 | rCAG bind conf 45 | dCAG dye counter 12

Compound activity from PubChem BioAssay.
